# Measurements as given in ChEMBL document CHEMBL1157562, “Piperazinyl glutamate pyridines as potent orally bioavailable P2Y12 antagonists for inhibition of platelet aggregation” (J Med Chem, 2010).
# Tests used:
# in vivo = settings: Sprague-Dawley, rat, po, 5 mg/kg
# [1] = Antiplatelet aggregation activity against adenosine diphosphate-induced human platelet rich plasma assessed as inhibition of platelet aggregation by turbidimetric method; assay type: functional
# Summary of the method: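 Human PRP, prepared by two-step centrifugation and adjusted to 330 000 platelets/μL with PPP. Compound was preincubated 5 min at 37 °C in 0.5% DMSO, then 20 μM ADP was added. OD626 was read kinetically for 15 min at 37 °C with mixing between reads.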
# P2Y purinoceptor 12 = P2Y purinoceptor 12 (Homo sapiens, UniProt Q9H244); assay: Displacement of [33P]ADP from human recombinant P2Y12 receptor expressed in CHO cells; assay type: cell-based
# Sequence of P2Y purinoceptor 12 (Q9H244 whole entry): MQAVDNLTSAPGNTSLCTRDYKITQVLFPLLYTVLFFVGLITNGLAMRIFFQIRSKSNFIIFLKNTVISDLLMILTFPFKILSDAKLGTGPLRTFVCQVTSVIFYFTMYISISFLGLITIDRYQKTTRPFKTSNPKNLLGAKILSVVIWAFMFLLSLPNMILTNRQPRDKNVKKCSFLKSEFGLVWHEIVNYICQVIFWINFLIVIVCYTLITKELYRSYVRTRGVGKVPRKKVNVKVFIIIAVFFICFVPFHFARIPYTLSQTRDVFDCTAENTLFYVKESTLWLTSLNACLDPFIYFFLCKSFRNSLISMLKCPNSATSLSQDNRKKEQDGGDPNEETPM
# Summary of the method: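 Washed membranes from CHO cells expressing synthetic human P2Y12, incubated 1 h at room temperature with 0.2 nM 33P-MeSADP in 50 mM Tris/100 mM NaCl/1 mM EDTA. Compound was tested as a 7-point 3-fold series in triplicate. Nonspecific binding was defined with 300 nM 2-MeSADP, followed by filtration.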
# [2] = Volume of distribution at steady state in Sprague-Dawley rat at 2 mg/kg, iv and 5 mg/kg, po; assay type: ADME, organism-based; settings: in vivo, read-out: Vdss
# Summary of the method: (§1)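 Rats received 2 mg/kg iv infusion or 5 mg/kg po, in 50% PEG400/40% PBS/10% ethanol.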
# [3] = Clearance in Sprague-Dawley rat at 2 mg/kg, iv and 5 mg/kg, po; assay type: ADME, organism-based; settings: in vivo
# Summary of the method: as §1
# Platelet = assay: Relative potency, ratio of IC50 for drug to IC50 for AZD-6140 for platelet aggregation in human platelet rich plasma; assay type: functional
# [4] = Half life in Sprague-Dawley rat at 2 mg/kg, iv and 5 mg/kg, po; assay type: ADME, organism-based; settings: in vivo
# Summary of the method: as §1
# [5] = Antiplatelet aggregation activity against adenosine diphosphate-induced human platelet rich plasma assessed as inhibition of platelet aggregation by chronolog PRP aggregometry assay; settings: read-out: IC50(app)
# [6] = Chemical stability of the compound; assay type: physicochemical
# Rattus norvegicus [7] = species: Rattus norvegicus; assay: Toxicity in rat assessed as adverse effects; assay type: organism-based; settings: in vivo
# Canis familiaris = species: Canis familiaris; assay: Toxicity in dog assessed as adverse effects; assay type: organism-based, Canis lupus familiaris; settings: in vivo
# Rattus norvegicus [8] = species: Rattus norvegicus; assay: Antithrombotic activity in rat venous thrombus model assessed as inhibition of injury-induced thrombosis; assay type: functional, organism-based
# Summary of the method: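 Rats given test compound orally; thrombosis induced by vascular injury with ferric chloride; thrombus formation was scored as the read-out.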
# [9] = Solubility of the compound; assay type: physicochemical
# [10] = Apparent permeability across human Caco-2 cells; assay type: ADME, cell-based
# Rattus norvegicus [11] = species: Rattus norvegicus; settings: in vivo, po, 5 mg/kg
Structure (SMILES),bioavailability (in vivo),"IC50 ([1]; Homo sapiens, Platelet, Plasma)",Ki (P2Y purinoceptor 12),Vd [2],clearance [3],half-life [4],IC50 ([1]; platelet),IC50 [5],Stability [6],solubility [9],Papp [10],F (Rattus norvegicus [11]),Ratio IC50 (Platelet),Activity (Rattus norvegicus [7]),Activity (Canis familiaris),inhibition (Rattus norvegicus [8])
CCCCOC(=O)N1CCN(C(=O)[C@H](CCC(=O)O)NC(=O)c2cc(OCCOC)cc(-c3ccccc3)n2)CC1,,4.5 µM,,,,,,,,,1.1 ×10⁻⁶ cm/s,,2.9,,,
CCCCOc1cc(C(=O)N[C@@H](CCC(=O)O)C(=O)N2CCN(C(=O)OCC)CC2)nc(-c2ccccc2)c1,72%,34 µM,0.06 µM,3.9 L/kg,109 mL/min/kg,24 min,,,,,,,32,,,
CCCNc1cc(C(=O)N[C@@H](CCC(=O)O)C(=O)N2CCN(C(=O)OCC)CC2)nc(-c2ccccc2)c1,80%,28 µM,,3.8 L/kg,85 mL/min/kg,30 min,,,,,,,28,,,
CCCCCOC(=O)N1CCN(C(=O)[C@H](CCC(=O)O)NC(=O)c2cc(O)cc(-c3ccccc3)n2)CC1,66%,10 µM,0.011 µM,29 L/kg,675 mL/min/kg,30 min,,,,,,,7.2,,,
CCOC(=O)N1CCN(C(=O)[C@H](CCC(=O)O)NC(=O)c2cc(OCCOC)cc(-c3ccccc3)n2)CC1,33%,6 µM,0.14 µM,13.6 L/kg,94 mL/min/kg,12 min,,,,,,,8,,,

# Now from value to compound, other results behind:
bioavailability (in vivo),"IC50 ([1]; Homo sapiens, Platelet, Plasma)",Ki (P2Y purinoceptor 12),Vd [2],clearance [3],half-life [4],IC50 ([1]; platelet),IC50 [5],Stability [6],solubility [9],Papp [10],F (Rattus norvegicus [11]),Structure (SMILES),Ratio IC50 (Platelet),Activity (Rattus norvegicus [7]),Activity (Canis familiaris),inhibition (Rattus norvegicus [8])
1%,2.4 µM,0.0094 µM,6.9 L/kg,150 mL/min/kg,30 min,,,,,,,CCCCCCOC(=O)N1CCN(C(=O)[C@H](CCC(=O)O)NC(=O)c2cc(OC3CCNCC3)cc(-c3ccccc3)n2)CC1,1.8,,,
,,,,,,3.9 µM,1.8 µM,Stable,Soluble,,,CCCCCOC(=O)N1CCN(C(=O)[C@H](CCC(=O)O)NC(=O)c2cc(N3CCC(COC)CC3)cc(-c3ccccc3)n2)CC1,,Non-toxic,Non-toxic,Dose-dependent effect
34%,71 µM,0.209 µM,15.5 L/kg,98 mL/min/kg,108 min,,,,,,,CCOC(=O)N1CCN(C(=O)[C@H](CCC(=O)O)NC(=O)c2cccc(-c3ccccc3)n2)CC1,,,,
,4.3 µM,,2.3 L/kg,46 mL/min/kg,36 min,,,,,,183%,CCCCCOC(=O)N1CCN(C(=O)[C@H](CCC(=O)O)NC(=O)c2cc(OCCOC)cc(-c3ccccc3)n2)CC1,3.2,,,
8%,3.8 µM,0.0057 µM,3.9 L/kg,103 mL/min/kg,24 min,,,,,,,CCCCCOC(=O)N1CCN(C(=O)[C@H](CCC(=O)O)NC(=O)c2cc(NCCO)cc(-c3ccccc3)n2)CC1,3.2,,,
